Experimental data reported in ChEMBL document CHEMBL1157617, “A new class of naphthalimide-based antitumor agents that inhibit topoisomerase II and induce lysosomal membrane permeabilization and apoptosis” (J Med Chem, 2010).
Activity calls are given as the source filed them. The calls are words filed in the database; no cut-off is given here.

Experiments:
[1] = molecular target: DNA topoisomerase 2-alpha (Homo sapiens) (UniProt P11388); experiment: Inhibition of DNA topoisomerase 2-mediated kDNA decatenation at 100 uM
Chain of DNA topoisomerase 2-alpha (Homo sapiens) (P11388 whole entry): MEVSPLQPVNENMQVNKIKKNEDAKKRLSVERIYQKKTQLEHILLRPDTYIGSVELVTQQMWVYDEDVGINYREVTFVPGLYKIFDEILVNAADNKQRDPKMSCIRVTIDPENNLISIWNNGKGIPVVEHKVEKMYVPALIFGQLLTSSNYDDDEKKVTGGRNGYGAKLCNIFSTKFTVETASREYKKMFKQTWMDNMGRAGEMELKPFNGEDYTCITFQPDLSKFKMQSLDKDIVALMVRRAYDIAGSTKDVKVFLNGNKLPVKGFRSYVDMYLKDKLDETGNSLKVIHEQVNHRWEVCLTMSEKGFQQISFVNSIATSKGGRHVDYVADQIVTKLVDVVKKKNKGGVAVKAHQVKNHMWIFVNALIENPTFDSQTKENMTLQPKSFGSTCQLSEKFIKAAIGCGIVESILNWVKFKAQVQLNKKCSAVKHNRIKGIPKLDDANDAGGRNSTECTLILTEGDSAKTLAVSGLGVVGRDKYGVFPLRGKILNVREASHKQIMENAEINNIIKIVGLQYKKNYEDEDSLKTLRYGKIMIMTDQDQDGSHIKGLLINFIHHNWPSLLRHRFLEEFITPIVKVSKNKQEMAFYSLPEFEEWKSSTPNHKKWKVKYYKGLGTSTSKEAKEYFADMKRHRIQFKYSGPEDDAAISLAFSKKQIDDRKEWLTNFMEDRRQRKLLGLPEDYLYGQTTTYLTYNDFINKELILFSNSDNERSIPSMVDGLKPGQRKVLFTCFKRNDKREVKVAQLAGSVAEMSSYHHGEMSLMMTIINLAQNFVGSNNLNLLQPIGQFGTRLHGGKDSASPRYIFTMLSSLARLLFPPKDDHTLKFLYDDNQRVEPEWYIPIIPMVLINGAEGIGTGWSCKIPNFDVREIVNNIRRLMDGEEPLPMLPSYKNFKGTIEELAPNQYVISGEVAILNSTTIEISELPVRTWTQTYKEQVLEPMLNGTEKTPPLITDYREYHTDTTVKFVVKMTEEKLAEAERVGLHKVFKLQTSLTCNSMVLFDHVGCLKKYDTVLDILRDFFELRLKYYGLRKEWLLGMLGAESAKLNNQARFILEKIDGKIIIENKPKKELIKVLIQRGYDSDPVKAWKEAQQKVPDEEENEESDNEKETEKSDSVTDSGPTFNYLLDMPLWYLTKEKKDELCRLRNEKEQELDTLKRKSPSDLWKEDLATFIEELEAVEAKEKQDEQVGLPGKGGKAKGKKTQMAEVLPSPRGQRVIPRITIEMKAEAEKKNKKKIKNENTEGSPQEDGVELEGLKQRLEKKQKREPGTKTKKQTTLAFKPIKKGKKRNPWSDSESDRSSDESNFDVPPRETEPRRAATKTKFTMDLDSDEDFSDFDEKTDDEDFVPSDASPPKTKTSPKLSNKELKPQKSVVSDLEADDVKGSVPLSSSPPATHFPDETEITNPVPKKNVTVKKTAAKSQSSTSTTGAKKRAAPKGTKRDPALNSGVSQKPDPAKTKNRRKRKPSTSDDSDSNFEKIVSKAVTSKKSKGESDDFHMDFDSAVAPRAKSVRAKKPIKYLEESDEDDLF
In short: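 Cell-free topo II decatenation: 0.2 μg kDNA was incubated with HeLa-cell topo II extract and compound at 100 μM. The cleavage buffer contained 50 mM Tris-HCl pH 8.0, 120 mM KCl, 10 mM MgCl2, 1 mM ATP and 0.5 mM DTT. Reactions ran 15 min at 37 °C and were stopped with SDS. Products were resolved on 1% agarose and stained with ethidium bromide.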

Calf thymus DNA [2] = experiment: Binding affinity to calf thymus DNA assessed as circular dichroism by CD spectroscopy; assay type: nucleic-acid assay; details: Bos taurus
In short: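 CT DNA (100 μM) with drug (20 μM) in 20 mM Tris-HCl pH 7.4. DNA concentration set by UV absorbance, A260/A280 above 1.8. CD spectrum recorded 200-400 nm in a 1 cm cell after shaking, thermal equilibration and buffer subtraction. Analysed over 230-300 nm.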

MCF7 [3] = experiment: Cytotoxicity against human MCF7 cells after 24 hrs by MTT assay; details: MCF7, 24 h
HeLa [4] = experiment: Induction of cytochrome c release into cytosol in human HeLa cells at IC50 concentration after 24 hrs by FITC/Hoechst soluble immunocytochemical staining; assay type: functional, cell-based
In short: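 HeLa cells were treated 24 h at compound-specific concentrations, then fixed in 10% formaldehyde, permeabilized in 90% methanol and blocked with milk. Staining was rabbit anti-cytochrome c (1:500) then FITC goat anti-rabbit IgG (1:100), 1 h each at room temperature, with 2 μg/mL Hoechst 33258 as counterstain. Cytosolic green signal was imaged by confocal microscopy.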

HeLa [5] = experiment: Induction of lysosomal membrane permeabilization in human HeLa cells assessed as acridine orange red fluorescence at 8 uM after 24 hrs by flow cytometry; assay type: functional
In short: (§1)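 Each compound was tested at three concentrations on HeLa cells for 24 h. Adherent and floating cells were pooled and stained with 20 μg/mL acridine orange for 2 min at room temperature. Lysosomal rupture was scored by flow cytometry as percentage of cells with AO red fluorescence.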

Nucleic Acid = experiment: Induction of conformational changes in Escherichia coli pBR322 DNA assessed as DNA relaxation at 100 uM after 2 hrs by gel electrophoresis; assay type: nucleic-acid assay
In short: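 pBR322 plasmid (200 ng) was incubated with compound at 100 μM in Tris-HCl pH 7.4 for 2 h at 37 °C. Samples ran on 1% agarose and were stained with ethidium bromide; supercoiled versus relaxed forms were judged from gel migration.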

MKN-45 = experiment: Cytotoxicity against human MKN45 cells after 24 hrs by MTT assay; details: MKN-45, 24 h
HL-60 = experiment: Cytotoxicity against human HL60 cells after 72 hrs by MTT assay; assay type: functional, cell-based; details: HL-60, 24 h, in the assay text read “after 24 hrs” for “after 72 hrs”
In short: (§2)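 MTT viability assay on HeLa, HL-60, MCF-7, MKN45 and LS174 cells. MTT (500 μg/mL) was added for 4 h at 37 °C and formazan dissolved in DMSO; A570 was read. IC50 came from linear regression; experiments were done in triplicate.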

HeLa [6] = experiment: Induction of lysosomal membrane permeabilization in human HeLa cells assessed as acridine orange red fluorescence at 5 uM after 24 hrs by flow cytometry; assay type: functional; in short: as §1
[7] = Cytotoxicity against human LS 174T cells after 24 hrs by MTT assay; details: LS174T
HeLa [8] = experiment: Induction of apoptosis in human HeLa cells assessed as viable cells at IC50 concentration after 24 hrs using annexin V/propidium iodide staining by flow cytometry; assay type: functional
In short: (§3)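 HeLa cells, seeded at 1 × 10^6 per well, were treated for 24 h at a fixed concentration set per compound. Cells were washed in cold PBS and resuspended in binding buffer. Staining was annexin V-FITC at 4 °C in the dark for 15 min, then PI for 5 min. Quadrants were read by flow cytometry: live, early apoptotic, late apoptotic, damaged. Run three times.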

HeLa [9] = experiment: Induction of lysosomal membrane permeabilization in human HeLa cells assessed as acridine orange red fluorescence at 11 uM after 24 hrs by flow cytometry; assay type: functional; in short: as §1
HeLa [10] = experiment: Induction of apoptosis in human HeLa cells assessed as damaged cells at IC50 concentration after 24 hrs using annexin V/propidium iodide staining by flow cytometry; assay type: functional; in short: as §3
HeLa [11] = experiment: Cytotoxicity against human HeLa cells after 24 hrs by MTT assay
HeLa [12] = experiment: Induction of apoptosis in human HeLa cells assessed as late apoptotic cells at IC50 concentration after 24 hrs using annexin V/propidium iodide staining by flow cytometry; assay type: functional; in short: as §3
HeLa [13] = experiment: Induction of lysosomal membrane permeabilization in human HeLa cells assessed as acridine orange red fluorescence at 2 uM after 24 hrs by flow cytometry; assay type: functional; in short: as §1
HeLa [14] = experiment: Induction of lysosomal membrane permeabilization in human HeLa cells assessed as acridine orange red fluorescence at 4 uM after 24 hrs by flow cytometry; assay type: functional; in short: as §1
HeLa [15] = experiment: Induction of lysosomal membrane permeabilization in human HeLa cells assessed as acridine orange red fluorescence at 6 uM after 24 hrs by flow cytometry; assay type: functional; in short: as §1
HeLa [16] = experiment: Induction of apoptosis in human HeLa cells assessed as early apoptotic cells at IC50 concentration after 24 hrs using annexin V/propidium iodide staining by flow cytometry; assay type: functional; in short: as §3
MCF7 [17] = experiment: Cytotoxicity against human MCF7 cells after 72 hrs by MTT assay; assay type: functional, cell-based; details: MCF7, 24 h, in the assay text read “after 24 hrs” for “after 72 hrs”; in short: as §2
Calf thymus DNA [18] = experiment: Binding affinity to calf thymus DNA by fluorescent spectra analysis; assay type: nucleic-acid assay; details: Bos taurus
In short: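 Compounds at 10, 20, 30 and 50 μM in 20 mM Tris-HCl pH 7.4, with or without 100 μM CT DNA (no-DNA samples as control). Incubated 1 day in the dark at 25 °C. Fluorescence wavelength and intensity read at 25 °C. Scatchard binding constant calculated.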

HeLa [19] = experiment: Induction of lysosomal membrane permeabilization in human HeLa cells assessed as acridine orange red fluorescence at 17 uM after 24 hrs by flow cytometry; assay type: functional; in short: as §1
HeLa [20] = experiment: Induction of lysosomal membrane permeabilization in human HeLa cells assessed as acridine orange red fluorescence at 14 uM after 24 hrs by flow cytometry; assay type: functional; in short: as §1
HeLa [21] = experiment: Induction of lysosomal membrane permeabilization in human HeLa cells assessed as acridine orange red fluorescence at 20 uM after 24 hrs by flow cytometry; assay type: functional; in short: as §1
HeLa [22] = experiment: Induction of lysosomal membrane permeabilization in human HeLa cells assessed as acridine orange red fluorescence at 10 uM after 24 hrs by flow cytometry; assay type: functional; in short: as §1
HeLa [23] = experiment: Induction of lysosomal membrane permeabilization in human HeLa cells assessed as acridine orange red fluorescence at 15 uM after 24 hrs by flow cytometry; assay type: functional; in short: as §1
HeLa [24] = experiment: Induction of lysosomal membrane permeabilization in human HeLa cells assessed as acridine orange red fluorescence at 1 uM after 24 hrs by flow cytometry; assay type: functional; in short: as §1
HeLa [25] = experiment: Induction of lysosomal membrane permeabilization in human HeLa cells assessed as acridine orange red fluorescence at 3 uM after 24 hrs by flow cytometry; assay type: functional; in short: as §1
HeLa [26] = experiment: Induction of lysosomal membrane permeabilization in human HeLa cells assessed as acridine orange red fluorescence at 7 uM after 24 hrs by flow cytometry; assay type: functional; in short: as §1
[27] = in the assay text read “late apoptotic cells” for “damaged cells”

| Activity [1] | Activity (Calf thymus DNA [2]) | Activity (Nucleic Acid) | SMILES | Activity (HeLa [4]) | IC50 (MKN-45) [µM] | IC50 (HL-60) [µM] | IC50 [7] [µM] | IC50 (HeLa [11]) [µM] | Activity (HeLa [14]) [%] | Activity (HeLa [10]; [27]) [%] | Activity (HeLa [16]) [%] | IC50 (MCF7 [17]) [µM] | other results |
| --- | --- | --- | --- | --- | --- | --- | --- | --- | --- | --- | --- | --- | --- |
| Active | inactive | inactive | CCCCCCCCNc1ccc2c3c(cccc13)C(=O)N(CCCN1CCN(C)CC1)C2=O | Active | 22.2 | 5.7 | 18.4 | 8.1 |  |  |  |  | IC50 (MCF7 [3]): 5.72 µM; Activity (HeLa [5]): 91.86%; Activity (HeLa [6]): 89.48%; Activity (HeLa [8]): 3.28%; Activity (HeLa [9]): 83.18%; Activity (HeLa [10]): 96.66%; Activity (HeLa [12]): 96.7% |
| Active | inactive | inactive | CCCCCCCCNc1ccc2c3c(cccc13)C(=O)N(CCCNCCN(C)C)C2=O | Active | 14.8 | 2.67 | 9.16 | 4.06 | 84.5 |  | 74.25 | 2.41 | Activity (HeLa [13]): 83.13%; Activity (HeLa [15]): 32.89%; Activity (HeLa [8]): 25.7% |
| Active |  | Active | COc1cccc2c1C(=O)c1c(O)c3c(c(O)c1C2=O)C[C@@](O)(C(=O)CO)C[C@@H]3O[C@H]1C[C@H](N)[C@H](O)[C@H](C)O1 |  |  |  |  |  |  |  |  |  |  |
| Active | inactive | inactive | CCCCCCCCCCCCN1C(=O)c2cccc3c(NCCNCCN(C)C)ccc(c23)C1=O | Active | 11.8 | 6.63 | 18.6 | 16.8 |  | 20.72 | 79.21 | 4.52 | Activity (HeLa [19]): 93.5%; Activity (HeLa [20]): 94.85%; Activity (HeLa [21]): 88.49% |
| Active | inactive | inactive | CCCCCCCCCCCCNc1ccc2c3c(cccc13)C(=O)N(CCCN1CCN(C)CC1)C2=O | Active | 8.43 | 2.98 | 7.43 | 2.89 |  | 14.96 | 84.84 | 2.48 | Activity (HeLa [6]): 59.82%; Activity (HeLa [24]): 96.01%; Activity (HeLa [25]): 95.2% |
| Active | inactive | inactive | CCCCCCCCN1C(=O)c2cccc3c(NCCN4CCN(C)CC4)ccc(c23)C1=O | Active | 17.4 | 12 | 17.9 | 7.9 | 93.04 | 53.82 |  | 8.35 | Activity (HeLa [22]): 89.89%; Activity (HeLa [26]): 88.55% |

The next lines start with the compound.

| SMILES | Activity [1] | Activity (Calf thymus DNA [2]) | Activity (Nucleic Acid) | Activity (HeLa [4]) | IC50 (MKN-45) [µM] | IC50 (HL-60) [µM] | IC50 [7] [µM] | IC50 (HeLa [11]) [µM] | Activity (HeLa [14]) [%] | Activity (HeLa [10]; [27]) [%] | Activity (HeLa [16]) [%] | IC50 (MCF7 [17]) [µM] | other results |
| --- | --- | --- | --- | --- | --- | --- | --- | --- | --- | --- | --- | --- | --- |
| CCCCCCCCCCCCN1C(=O)c2cccc3c(NCCN4CCN(C)CC4)ccc(c23)C1=O | Active | inactive | inactive | Active | 9.28 | 7.05 | 12.7 | 5.45 | 95.81 | 12.75 | 86.98 | 2.79 | Activity (HeLa [13]): 97.39%; Activity (HeLa [15]): 92.83% |
| CNc1ccc2c3c(cccc13)C(=O)N(CCCN(C)C)C2=O |  |  |  |  | > 50 | 21.6 | 31.5 | 23.4 |  |  |  | 9.66 |  |
| CCCCCCCCN1C(=O)c2cccc3c(NCCNCCN(C)C)ccc(c23)C1=O | Active | inactive | inactive | Active | 9.28 | 5.13 | 9.27 | 4.5 | 90.98 | 9.82 | 90.07 | 3.76 | Activity (HeLa [13]): 92.29%; Activity (Calf thymus DNA [18]): inactive; Activity (HeLa [15]): 85.74% |
| CCCCCCCCNc1ccc2c3c(cccc13)C(=O)N(CCCN(C)C)C2=O |  |  |  |  | 17.6 | 5.53 | 5.87 | 8.52 |  |  |  | 5.15 |  |
| CCCCCCCCCCCCN1C(=O)c2cccc3c(NCCN(C)C)ccc(c23)C1=O |  |  |  |  | 9.03 | 5.32 | 12.8 | 9.13 |  |  |  | 3.57 |  |
| CCCCCCCCCCCCN1C(=O)c2cccc3c(NCCCCCCCC)ccc(c23)C1=O |  |  |  |  | > 50 | > 50 | > 50 | 46.4 |  |  |  | > 50 |  |
| CCCCCCCCCCCCNc1ccc2c3c(cccc13)C(=O)N(CCCNCCN(C)C)C2=O | Active | inactive | inactive | Active | 15.5 | 4.04 | 9.43 | 4.71 | 82.37 | 98.89 |  | 2.56 | Activity (HeLa [13]): 85.49%; Activity (HeLa [15]): 44.64%; Activity (HeLa [8]): 1.05%; Activity (HeLa [12]): 98.89% |
| CN(C)CCN1C(=O)c2cccc3cc(N)cc(c23)C1=O [AMONAFIDE] | Active |  |  |  | > 50 |  | 20.3 | 10.7 |  |  |  |  | Activity (HeLa [22]): 10%; Kb (Calf thymus DNA [18]): 14300 M⁻¹; Activity (HeLa [6]): 112%; Activity (HeLa [23]): 77.27% |
